Compound activity: PubChem BioAssay, The Scripps Research Institute Molecular Screening Center
m5-HT2A agonist = mouse HTR2A agonism via beta-arrestin recruitment; AID 624169; 360,000 compounds, 0.66% hits; activation, % at 7.6 µM; CHO-K1 mHTR2A beta-arrestin complementation, luminescence; percent of 30 µM serotonin response;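 active = activation above a run cutoff, the mean activation of all tested compounds plus 3 SD, cut at about 14% in these data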
Target sequence (P35363 whole entry, looked up): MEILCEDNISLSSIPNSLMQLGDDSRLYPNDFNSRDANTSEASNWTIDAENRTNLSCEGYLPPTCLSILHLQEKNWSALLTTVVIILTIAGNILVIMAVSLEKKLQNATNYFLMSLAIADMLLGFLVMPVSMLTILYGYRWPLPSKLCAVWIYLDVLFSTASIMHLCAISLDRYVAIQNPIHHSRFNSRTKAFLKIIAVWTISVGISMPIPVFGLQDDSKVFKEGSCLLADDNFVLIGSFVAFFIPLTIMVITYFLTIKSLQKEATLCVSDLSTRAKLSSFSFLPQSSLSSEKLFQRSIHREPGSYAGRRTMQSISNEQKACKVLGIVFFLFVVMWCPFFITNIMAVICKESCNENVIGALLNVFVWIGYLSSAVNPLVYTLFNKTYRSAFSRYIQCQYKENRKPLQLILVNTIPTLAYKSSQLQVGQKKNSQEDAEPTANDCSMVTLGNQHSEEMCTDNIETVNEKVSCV
M1 PAM = potentiates human M1 receptor response to acetylcholine. P11229. CHO-K1 hM1, Fluo-8 calcium fluorescence, ACh EC20; 0% = ACh EC20, 100% = maximal ACh. activation, % at 3 µM. 360,000 compounds, 0.088% hits; in the data active = activation above about 19%, passing the limit was not always enough
TAAR1 ag = agonists of human TAAR1. activation, % at 3 µM. Q96RJ0. CHO RD-HGA16 TAAR1, Fluo-8 calcium fluorescence; vehicle wells 0%, saturating PEA agonist 100%. 360,000 compounds, 0.99% hits;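 active = activation above the mean activation of all test compounds in the run plus 3 SD, cut at about 38% in these data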
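System: CHO-derived RD-HGA16 cells with stable Gα16 and human TAAR1. Times: 17-24 h plating, Fluo-8 75 min 37 °C, 30 min RT. Measured by: calcium-sensitive Fluo-8 signal, excitation 470-495, emission 515-575 nm. Read-out basis: % activation relative to PEA EC100 response. Control set: DMSO and PEA EC100. Repeats: no replicates (n 1).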
M1 antag = human CHRM1 antagonism; AID 588852; inhibition, % at 3 µM; CHO-K1 hM1, Fluo-8 calcium fluorescence, ACh EC80 antagonist; 360,000 compounds, 1.3% hits; P11229;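 active = percent inhibition above its own plate's cutoff, namely the mean of that plate's compound wells plus 3 SD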;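 note: peak over basal fluorescence ratio during 140 s after agonist addition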
TAAR1 antag = human TAAR1 antagonism; Q96RJ0; AID 624466; inhibition, % at 3 µM; CHO RD-HGA16 TAAR1, Fluo-8 calcium fluorescence, antagonist; 360,000 compounds, 1.5% hits;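 active = inhibition above a per-plate cutoff, the mean inhibition of test compounds on that plate plus 3 SD, cut at about 49% in these data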
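Assay system: RD-HGA16 CHO cells with stable hTAAR1 and Gα16 / Reagent: EC80 β-phenethylamine stimulus / Doses: 3 µM, single point / Timing: dye loading 75 min at 37 °C, then 30 min room temperature / Measured by: Fluo-8 intracellular calcium dye fluorescence, real-time kinetic reads / Controls: vehicle wells and EC80 agonist wells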
M1 ag = agonists of human M1 muscarinic receptor; P11229; CHO-K1 hM1, Fluo-8 calcium fluorescence, agonist mode; 0% DMSO, 100% acetylcholine EC100; activation, % at 3 µM; 360,000 compounds, 0.33% hits;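 active = activation above the run's mean compound activation plus 3 SD, cut at about 16% in these data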;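 note: peak over basal fluorescence ratio within a 140 s kinetic read after compound addition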
Large screens that a line does not name were inactive. The list is not random: actives were taken first. Their share in the collection is about 3.9%.

CCOc1ccc(NS(=O)(=O)c2ccc(C(=O)N3CCCCCC3)cc2)cc1	TAAR1 ag 47, M1 ag 22
CCc1nc2ccc(C(=O)NCCOc3ccc(OC)cc3)cn2c1N(CCC(C)C)CCN(C)C	M1 ag 34
Nc1ccccc1C(=O)C[C@H](N)C(=O)O	none
O=C(c1ccc2c(c1)OCO2)C1CCCN(Cc2cc(F)ccc2-n2cccn2)C1 (stereo unspecified)	none
O=C(NC1CCCCCCC1)c1cc(COc2ccc3ncccc3c2)on1	M1 antag 49
COc1ccc(-c2c[n+](CC(=O)N3c4ccccc4Sc4ccccc43)c3n2CCC3)cc1	M1 antag 86
COc1ccc(S(=O)(=O)N2CCCCC2)cc1NC(=O)C1CC1	none
N#C/C(=C/c1cccc(O)c1)C(=O)NCc1ccc(Cl)cc1	M1 antag 28.1, M1 ag 17.4
Cc1onc(-c2ccccc2)c1C(O)c1ccc(F)cc1 (stereo unspecified)	M1 antag 42
COc1ccc(OC)c2c1C(=O)c1ccccc1C2=O	none (no result: m5-HT2A agonist, M1 PAM, M1 antag, M1 ag)
CCC1(c2ccc(F)cc2)NC(=O)N(CC(=O)Nc2cccnc2Cl)C1=O (stereo unspecified)	M1 ag 17
Cc1cccc(/C=N/n2c(C)nc3ccccc3c2=O)c1	none
O=C(CSc1ccccc1F)NC(=O)c1ccccc1Br	none
CN(C)c1ccc(CC(=O)N2CCCCC2c2cc(C(=O)Nc3cccc(C#N)c3)no2)cc1 (stereo unspecified)	none
C[C@H](CO)N1C[C@H](C)[C@@H](CN(C)S(=O)(=O)c2ccccc2)Oc2ccc(NC(=O)CCN3CCOCC3)cc2C1=O	M1 antag 34.8
CC(=O)N1c2ccc(S(=O)(=O)NCC3CCC(C(=O)NC4CCCCC4)CC3)cc2CC1C (stereo unspecified)	none
Cc1ccc(-n2nnnc2CNC(=O)c2ccc(Br)o2)cc1C	none
COc1ccc2c(c1)[C@@]1(OCCC=C[C@H]1C)C(=O)N2Cc1ccccc1C(F)(F)F	none (no result: m5-HT2A agonist, M1 PAM, M1 antag, M1 ag)
COc1ccc(S(=O)(=O)NCCc2ccccc2)cc1	M1 antag 29.4
CNC(=O)COc1ccc(S(=O)(=O)Nc2ccc(C)cc2)cc1	none
COc1ccc(CCNCc2ccccc2N2CCCC2)cc1	none
O=C1CN(C(=O)c2ccccc2Br)C(c2ccc(F)cc2)c2cc(F)ccc2N1 (stereo unspecified)	TAAR1 ag 40.8
O=C(O)c1ccccc1C(=O)NCCCCCCNC(=O)c1ccccc1C(=O)O	none
CSC1=NSC2=NC(=O)/C(=C\c3coc4ccccc4c3=O)C(=N)N12	TAAR1 ag 383, M1 antag 35, TAAR1 antag 107, M1 ag 45
CC(C)c1nnc(NC(=O)CCC(=O)N2CCN(C3CCCCC3)CC2)s1	M1 ag 22.0 (no result: TAAR1 ag, TAAR1 antag)
CCNc1nc(-c2sc(NC(=O)C(C)(C)C)nc2C)c(-n2cc(-c3ccccc3)nn2)s1	TAAR1 antag 74.9 (no result: M1 PAM, M1 antag, M1 ag)
CCc1ccccc1NC(=O)COc1ccc2c(c1)OCO2	none
CCc1ccc(O)c(CNCCNCc2cc(CC)ccc2O)c1	TAAR1 ag 42
N#C/C(=C/c1ccc(O)c(O)c1)C(=O)NCc1ccc(Cl)cc1	TAAR1 ag 47.9
CCC(C)[C@H]1CNC(=S)N1CCc1cccc2ccccc12 (stereo partly specified)	none
Cc1noc(C)c1NC(=O)N(C)C[C@H]1OCc2cnnn2CCCC(=O)N([C@H](C)CO)C[C@H]1C	M1 PAM 26.6
O=C(COC(=O)c1ccc(Br)o1)Nc1ccc(N2CCOCC2)cc1	none
COc1cccc(C(C)NC(=O)Nc2ccccc2Cl)c1 (stereo unspecified)	none
O=C(NNC(=O)c1ccncc1)Nc1cc(Cl)ccc1Cl	none
CN1CCC(C2(O)c3ccccc3CCc3ccccc32)CC1	M1 antag 57
O[C@H]1CN(CC2CCCCC2)[C@@H](c2ccc(Cl)cc2)C[C@@H]1n1cc(C2CC2)nn1	M1 antag 37
Cc1cccc(CSc2nnc([C@@H]3CCCN3)o2)c1	none
CC(C)(C)OC(=O)C[C@H]1C/C=C\C[C@@H](CC(=O)N[C@H](CO)Cc2ccccc2)C(=O)N2CCC[C@H]2COC1=O	none
Cc1ccc(NC(=O)CSC2=C(C#N)C(c3ccco3)CC(=O)N2)cc1 (stereo unspecified)	none
COc1cccc(CN2CCCC(C(=O)c3ccc4c(c3)OCO4)C2)c1OC (stereo unspecified)	M1 antag 57
O=[N+]([O-])c1ccccc1CN1CCN(c2ncccn2)CC1	none
O=C(Nc1ccc(S(=O)(=O)Nc2ccc(Cl)cc2)cc1)C1CCCO1 (stereo unspecified)	TAAR1 ag 41
CCOC(=O)N1CCN(c2ccnc3cc(Cl)ccc23)CC1	M1 antag 91
COc1ccc(C(=O)C2CCCN(Cc3c(O)cccc3OC)C2)cc1OC (stereo unspecified)	none
CC1(C(=O)Nc2cnc3ccccc3c2)CCN1Cc1cc2ccccc2o1 (stereo unspecified)	TAAR1 antag 49
O=C(CN(C(=O)c1csnn1)c1cccc(C(F)(F)F)c1)NCCc1ccccc1	none
NC1=NC(=O)/C(=C/C=C/c2cccs2)S1	none
CCOC(=O)/C(=C\C=C1/Sc2ccccc2N1CC)C(C)=O	M1 ag 47
c1ccc(Oc2cc(-c3ccccc3)nc(-c3ccccc3)n2)cc1	M1 PAM 25.6
COc1cccc(C(c2nnnn2C2CCCC2)N2CCN(C/C=C/c3ccccc3)CC2)c1OC (stereo unspecified)	M1 antag 54
O=C(CN1C2CCCC1CC(NC(=O)C1CCCCC1)C2)Nc1ccccc1 (stereo unspecified)	none
Cc1cccc(C(=O)c2cnc3ccccc3c2-c2ccccc2)c1	TAAR1 antag 49
CCCC1C(=O)Nc2ccccc2N1C(=O)c1cccc(C)c1 (stereo unspecified)	M1 antag 68
OC(COC(c1ccccc1)c1ccccc1)CN1CCCCC1 (stereo unspecified)	none
Cc1nc(CN2CCN(Cc3nc(C(c4ccccc4)c4ccccc4)no3)CC2)cs1	M1 antag 65
CCOc1ccc(N(CC(=O)Nc2cc(C)ccc2C)S(=O)(=O)c2c(C)[nH]c(=O)[nH]c2=O)cc1	none
Oc1ccc(Nc2nnc(-c3ccc(O)cc3)c3ccccc23)cc1	M1 antag 36
COc1cccc(-c2nn(-c3ccc(C)cc3)cc2C(=O)N2CCc3cc(OC)c(OC)cc3C2)c1	TAAR1 antag 63
